Reference: ChEMBL document CHEMBL1138555, “N-acylated and N,N'-diacylated imidazolidine-2-thione derivatives and N,N'-diacylated tetrahydropyrimidine-2(1H)-thione analogues: synthesis and antiproliferative activity” (Eur J Med Chem, 2009)
pIC50: −log10 of the molar value.

Key:
[1] = system: HCT-116; experiment: Growth inhibition of human HCT116 cells after 48 hrs by sulforhodamine B assay; type: functional; details: HCT-116, 48 h
How it was run: (§1)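 NCI screen panel. Five 10-fold concentrations from 10^-4 to 10^-8 M. Exposure for the last 48 h of a 72 h incubation. Growth estimated by sulforhodamine B protein assay. GI50 is the concentration giving 50% growth inhibition. Where that level was not reached or was exceeded, the value is given as above or below the highest or lowest concentration tested.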

[2] = system: EKVX; experiment: Growth inhibition of human EKVX cells after 48 hrs by sulforhodamine B assay; type: functional; how it was run: as §1
[3] = system: OVCAR-8; experiment: Growth inhibition of human OVCAR8 cells after 48 hrs by sulforhodamine B assay; type: functional; details: OVCAR-8, 48 h; how it was run: as §1
[4] = system: SK-OV-3; experiment: Growth inhibition of human SKOV3 cells after 48 hrs by sulforhodamine B assay; type: functional; details: SK-OV-3, 48 h; how it was run: as §1
[5] = system: DU-145; experiment: Growth inhibition of human DU145 cells after 48 hrs by sulforhodamine B assay; type: functional; details: DU-145, 48 h; how it was run: as §1
[6] = system: MDA-MB-435; experiment: Growth inhibition of human MDA-MB-435 cells after 48 hrs by sulforhodamine B assay; type: functional; details: MDA-MB-435, 48 h; how it was run: as §1
[7] = system: T47D; experiment: Growth inhibition of human T47D cells after 48 hrs by sulforhodamine B assay; type: functional
How it was run: (§2)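 NCI in vitro panel screen. Compounds tested at five 10-fold dilutions, 10^-4 to 10^-8 M. Cells in 96-well plates were exposed for the last 48 h of a 72 h incubation. Viability/growth was read by sulforhodamine B protein assay. GI50 is the concentration giving 50% growth inhibition. Values beyond the tested range are reported as greater or less than the maximum or minimum concentration.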

[8] = system: HOP-62; experiment: Growth inhibition of human HOP62 cells after 48 hrs by sulforhodamine B assay; type: functional; details: HOP-62, 48 h; how it was run: as §1
[9] = system: MOLT-4; experiment: Growth inhibition of human MOLT4 cells after 48 hrs by sulforhodamine B assay; type: functional; details: MOLT-4, 48 h; how it was run: as §1
[10] = system: HT-29; experiment: Growth inhibition of human HT-29 cells after 48 hrs by sulforhodamine B assay; type: functional; details: HT-29, 48 h; how it was run: as §1
[11] = system: SR; experiment: Growth inhibition of human SR cells after 48 hrs by sulforhodamine B assay; type: functional; how it was run: as §2
[12] = system: M14; experiment: Growth inhibition of human M14 cells after 48 hrs by sulforhodamine B assay; type: functional; details: M14, 48 h; how it was run: as §1
[13] = system: SK-MEL-5; experiment: Growth inhibition of human SK-MEL-5 cells after 48 hrs by sulforhodamine B assay; type: functional; details: SK-MEL-5, 48 h; how it was run: as §1
[14] = system: 786-0; experiment: Growth inhibition of human 786-0 cells after 48 hrs by sulforhodamine B assay; type: functional; details: 786-0, 48 h; how it was run: as §1
[15] = system: COLO 205; experiment: Growth inhibition of human COLO205 cells after 48 hrs by sulforhodamine B assay; type: functional; details: COLO 205, 48 h; how it was run: as §1
[16] = system: HOP-92; experiment: Growth inhibition of human HOP92 cells after 48 hrs by sulforhodamine B assay; type: functional; details: HOP-92, 48 h; how it was run: as §1
[17] = Growth inhibition of human […] cells after 48 hrs by sulforhodamine B assay; type: functional; how it was run: as §1
[18] = system: NCI-H322M; experiment: Growth inhibition of human NCI-H322M cells after 48 hrs by sulforhodamine B assay; type: functional; how it was run: as §1
[19] = system: UO-31; experiment: Growth inhibition of human UO31 cells after 48 hrs by sulforhodamine B assay; type: functional; details: UO-31, 48 h; how it was run: as §2
[20] = system: HCT-15; experiment: Growth inhibition of human HCT15 cells after 48 hrs by sulforhodamine B assay; type: functional; details: HCT-15, 48 h; how it was run: as §1
[21] = system: Malme-3M; experiment: Growth inhibition of human MALME-3M cells after 48 hrs by sulforhodamine B assay; type: functional; how it was run: as §1
[22] = system: MT4; experiment: Antiproliferative activity against human MT4 cells assessed as reduction of growth by MTT assay; type: functional, cell-based
How it was run: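 MT-4 lymphoblastoid T cells (ATCC) in RPMI 1640 with 10% FCS, penicillin/streptomycin, checked for mycoplasma. 1 × 10⁴ mock-infected cells per well with serial dilutions from a 100 mM DMSO stock. Incubated 4 days at 37 °C, viable cells counted by MTT. IC50 versus untreated controls by linear regression. Mean of three separate experiments.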

[23] = system: PC-3; experiment: Growth inhibition of human PC3 cells after 48 hrs by sulforhodamine B assay; type: functional; details: PC-3, 48 h; how it was run: as §1
[24] = system: UACC-62; experiment: Growth inhibition of human UACC62 cells after 48 hrs by sulforhodamine B assay; type: functional; details: UACC-62, 48 h; how it was run: as §2
[25] = system: OVCAR-4; experiment: Growth inhibition of human OVCAR4 cells after 48 hrs by sulforhodamine B assay; type: functional; details: OVCAR-4, 48 h; how it was run: as §1
[26] = system: SNB-75; experiment: Growth inhibition of human SNB75 cells after 48 hrs by sulforhodamine B assay; type: functional; details: SNB-75, 48 h; how it was run: as §2
[27] = system: LOX IMVI; experiment: Growth inhibition of human LOXIMVI cells after 48 hrs by sulforhodamine B assay; type: functional; how it was run: as §1
[28] = system: MCF7; experiment: Growth inhibition of human MCF7 cells after 48 hrs by sulforhodamine B assay; type: functional; details: MCF7, 48 h; how it was run: as §1
[29] = system: KM12; experiment: Growth inhibition of human KM12 cells after 48 hrs by sulforhodamine B assay; type: functional; details: KM12, 48 h; how it was run: as §1
[30] = system: SF-539; experiment: Growth inhibition of human SF539 cells after 48 hrs by sulforhodamine B assay; type: functional; details: SF-539, 48 h; how it was run: as §1
[31] = system: BT-549; experiment: Growth inhibition of human BT549 cells after 48 hrs by sulforhodamine B assay; type: functional; details: BT-549, 48 h; how it was run: as §1
[32] = system: TK-10; experiment: Growth inhibition of human TK10 cells after 48 hrs by sulforhodamine B assay; type: functional; details: TK-10, 48 h; how it was run: as §2
[33] = system: IGROV-1; experiment: Growth inhibition of human IGROV1 cells after 48 hrs by sulforhodamine B assay; type: functional; details: IGROV-1, 48 h; how it was run: as §1
[34] = system: SNB-19; experiment: Growth inhibition of human SNB19 cells after 48 hrs by sulforhodamine B assay; type: functional; details: SNB-19, 48 h; how it was run: as §2
[35] = system: A549; experiment: Growth inhibition of human A549 cells after 48 hrs by sulforhodamine B assay; type: functional; details: A549, 48 h; how it was run: as §1
[36] = system: ACHN; experiment: Growth inhibition of human ACHN cells after 48 hrs by sulforhodamine B assay; type: functional; how it was run: as §1
[37] = system: OVCAR-3; experiment: Growth inhibition of human OVCAR-3 cells after 48 hrs by sulforhodamine B assay; type: functional; details: OVCAR-3, 48 h; how it was run: as §1
[38] = system: SF-295; experiment: Growth inhibition of human SF295 cells after 48 hrs by sulforhodamine B assay; type: functional; details: SF-295, 48 h; how it was run: as §1
[39] = system: SF-268; experiment: Growth inhibition of human SF268 cells after 48 hrs by sulforhodamine B assay; type: functional; details: SF-268, 48 h; how it was run: as §1
[40] = system: K562; experiment: Growth inhibition of human K562 cells after 48 hrs by sulforhodamine B assay; type: functional; details: K562, 48 h; how it was run: as §1
[41] = system: CAKI-1; experiment: Growth inhibition of human Caki1 cells after 48 hrs by sulforhodamine B assay; type: functional; details: CAKI-1, 48 h; how it was run: as §1
[42] = system: NCI-H460; experiment: Growth inhibition of human NCI-H460 cells after 48 hrs by sulforhodamine B assay; type: functional; details: NCI-H460, 48 h; how it was run: as §1
[43] = system: SW-620; experiment: Growth inhibition of human SW620 cells after 48 hrs by sulforhodamine B assay; type: functional; details: SW-620, 48 h; how it was run: as §2
[44] = system: SN12C; experiment: Growth inhibition of human SN12C cells after 48 hrs by sulforhodamine B assay; type: functional; how it was run: as §2
[45] = system: MDA-MB-231; experiment: Growth inhibition of human MDA-MB-231 cells after 48 hrs by sulforhodamine B assay; type: functional; details: MDA-MB-231, 48 h; how it was run: as §1
[46] = system: HL-60(TB); experiment: Growth inhibition of human HL-60(TB) cells after 48 hrs by sulforhodamine B assay; type: functional; details: HL-60, 48 h
How it was run: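 NCI 60-cell-line screen protocol: cells exposed to compound at five 10-fold dilutions from 10^-4 to 10^-8 M for the last 48 h of a 72 h incubation. Sulforhodamine B protein assay estimated viability/growth. GI50 (50% growth inhibition) derived; where not reached or exceeded, reported as greater or less than the highest or lowest concentration tested.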

[47] = system: SK-MEL-28; experiment: Growth inhibition of human SK-MEL-28 cells after 48 hrs by sulforhodamine B assay; type: functional; details: SK-MEL-28, 48 h; how it was run: as §1
[48] = system: U-251; experiment: Growth inhibition of human U251 cells after 48 hrs by sulforhodamine B assay; type: functional; details: U-251, 48 h; how it was run: as §2

`CC(=O)/C(=C/N1CCN(C(=O)c2ccco2)C1=S)C(=O)c1ccccc1` showed a GI50 [1] of 6.4 µM, a GI50 [2] of 7.9 µM and a GI50 [3] of 8.8 µM. For the same compound, the GI50 [4] was 17.5 µM, the GI50 [5] was 11 µM and the GI50 [6] was 10.7 µM. For the same compound, the GI50 [7] was 4.3 µM, the GI50 [8] was 11.7 µM and the GI50 [9] was 15.9 µM. It also gave a GI50 [10] of 16.9 µM, a GI50 [11] of 2.7 µM and a GI50 [12] of 6.3 µM. It also gave a GI50 [13] of 8.1 µM, a GI50 [14] of 11.2 µM and a GI50 [15] of 16.5 µM. For the same compound, the GI50 [16] was 11.1 µM, the GI50 [17] was 3.8 µM and the GI50 [18] was 27.9 µM. It also gave a GI50 [19] of 8.8 µM, a GI50 [20] of 4.7 µM and a GI50 [21] of 9.3 µM. The pIC50 [22] was 5.30, the GI50 [23] was 17.1 µM and the GI50 [24] was 7.3 µM. It also gave a GI50 [25] of 20.1 µM, a GI50 [26] of 10.9 µM and a GI50 [27] of 8.9 µM. The GI50 [28] was 1.3 µM, the GI50 [29] was 8.4 µM and the GI50 [30] was 1.1 µM. For the same compound, the GI50 [31] was 5.6 µM, the GI50 [32] was 10.6 µM and the GI50 [33] was 10.9 µM. For the same compound, the GI50 [34] was 16.3 µM, the GI50 [35] was 10.8 µM and the GI50 [36] was 6.9 µM. It also gave a GI50 [37] of 17.2 µM, a GI50 [38] of 19.3 µM and a GI50 [39] of 10.7 µM. For the same compound, the GI50 [40] was 6.7 µM, the GI50 [41] was 9.3 µM and the GI50 [42] was 7 µM. The GI50 [43] was 6.1 µM, the GI50 [44] was 7.7 µM and the GI50 [45] was 9.5 µM. It also gave a GI50 [46] of 8.2 µM, a GI50 [47] of 28 µM and a GI50 [48] of 13.4 µM.
